beta cell repl – inducers of MIN6 beta-cell proliferation, primary screen, ATP luminescence, uHTS; MIN6 cells proliferation, ATPlite luminescence, 48 h; cells starved in 0.2% serum; 100% = growth in 10% serum; AID 2380, 2010; hit rate 0.29% among 330,000; proliferation, % at 10 µM;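 active = compounds whose signal lies at least 3.5 SD above the mean of all wells on their plate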;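 also: 0% = DMSO-treated cells in low-serum medium and 100% = 10% serum control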
m5-HT2A agonist – mouse Htr2a agonists via beta-arrestin recruitment, primary screen, cell-based, luminescence | 5-hydroxytryptamine receptor 2A (Mus musculus), P35363 | activation, % at 7.6 µM | CHO-K1 mHTR2A beta-arrestin complementation; percent of 30 µM serotonin response | hit rate 0.66% among 360,000;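 active = activation above a run cutoff, the mean activation of all tested compounds plus 3 SD, cut at about 14% in these data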;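 also: 0% = plate median of compound wells and 100% = 30 µM serotonin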
TMEM16A inh – TMEM16A chloride channel inhibitors, primary screen, cell-based, HTS. hit rate 1.2% among 310,000. Anoctamin-1 (Mus musculus), Q8BHY3. AID 588511, 2011. normalized B-score (activity score, 25-100; higher = stronger inhibition) at 10 µM. HEK293 TMEM16A/YFP iodide influx fluorescence, ionomycin;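 active = ratio plate-corrected score three or more library SD toward inhibition, starting fluorescence score within five deviations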;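 also: score derived from kinetic fluorescence span divided by baseline fluorescence per well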
Target sequence (Q8BHY3 whole entry, looked up): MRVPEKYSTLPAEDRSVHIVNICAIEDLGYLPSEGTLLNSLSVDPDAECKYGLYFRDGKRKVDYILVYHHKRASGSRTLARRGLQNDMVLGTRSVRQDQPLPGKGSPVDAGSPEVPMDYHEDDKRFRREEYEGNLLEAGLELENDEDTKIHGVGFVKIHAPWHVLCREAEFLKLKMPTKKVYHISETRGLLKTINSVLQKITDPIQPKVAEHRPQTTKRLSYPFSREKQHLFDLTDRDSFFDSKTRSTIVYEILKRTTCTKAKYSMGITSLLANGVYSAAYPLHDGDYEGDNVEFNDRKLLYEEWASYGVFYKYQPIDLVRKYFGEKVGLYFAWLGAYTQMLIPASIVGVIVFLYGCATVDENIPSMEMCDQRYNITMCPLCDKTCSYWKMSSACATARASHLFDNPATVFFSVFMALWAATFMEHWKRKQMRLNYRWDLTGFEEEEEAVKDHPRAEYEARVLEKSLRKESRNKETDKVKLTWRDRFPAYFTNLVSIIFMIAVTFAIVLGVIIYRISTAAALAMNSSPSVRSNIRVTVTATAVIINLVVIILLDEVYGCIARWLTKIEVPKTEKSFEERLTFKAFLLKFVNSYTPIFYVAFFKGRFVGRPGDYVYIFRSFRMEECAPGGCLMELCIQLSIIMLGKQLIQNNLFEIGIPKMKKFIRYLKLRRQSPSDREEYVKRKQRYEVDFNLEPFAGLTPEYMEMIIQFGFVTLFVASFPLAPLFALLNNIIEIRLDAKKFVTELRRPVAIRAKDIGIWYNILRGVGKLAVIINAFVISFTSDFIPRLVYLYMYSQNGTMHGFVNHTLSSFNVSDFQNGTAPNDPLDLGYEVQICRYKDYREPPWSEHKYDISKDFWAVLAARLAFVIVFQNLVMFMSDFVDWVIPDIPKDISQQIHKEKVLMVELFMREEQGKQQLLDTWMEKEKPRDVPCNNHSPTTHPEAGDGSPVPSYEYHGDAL
ANO1 activ – TMEM16A chloride channel activators or potentiators, primary screen, cell-based, HTS; Anoctamin-1 (Mus musculus), Q8BHY3; HEK293 TMEM16A/YFP-H148Q/I152L, iodide quench fluorescence; hits give low values; B-score at 10 µM; hit rate 0.3% among 340,000; AID 623877, 2012;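 active = fluorescence-ratio B-score plate-corrected deviation score at least 3 library SD below zero, with starting fluorescence score within 5 deviations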;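 also: channel opened by trigger with iodide after compound preincubation; score built on the fluorescence ratio of max minus min over baseline; more negative score means more quench and so TMEM16A activation or potentiation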
MC4R barr agon – MC4R agonists recruiting beta-arrestin, primary screen, cell-based, luminescence, agonist arm of biased-ligand search | U2OS MC4R beta-arrestin complementation; percent of melanotan II response, DMSO zero | activation, % at 8.9 µM | hit rate 0.98% among 360,000 | AID 540308, 2011;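 active = activation above a per-plate cutoff, the mean activation of sample wells on that plate plus 3 SD, cut at about 8% in these data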
MC4R antag cAMP – MC4R antagonists of cAMP signaling, primary screen, cell-based, TR-FRET, antagonist arm of biased-ligand search | Melanocortin receptor 4 (Homo sapiens), P32245 | MC4R-expressing cells, MTII-stimulated cAMP, LANCE TR-FRET | inhibition, % at 6.5 µM | hit rate 0.48% among 360,000 | AID 540295, 2011;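 active = inhibition above its plate's cutoff, the mean of tested wells on that plate plus 3 SD, cut at about 29% in these data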;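 also: 0% = Melanotan II alone and 100% = Melanotan II plus saturating MCL0020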
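Material – human MC4R-expressing U2OS cells · Repeats – no replicates · Detection – TR-FRET with Eu-cAMP and labeled anti-cAMP, 671 nm · Times – compound 30 min, challenge 1 h, detection 1 h · Compound – single nominal compound dose of 6.5 µM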
The depositor's hits bear a star; i = inactive; . = not tested or not shown. An excerpt weighted towards active compounds, which were near 3.4% of everything screened.

SMILES	beta cell repl	m5-HT2A agonist	TMEM16A inh	ANO1 activ	MC4R barr agon	MC4R antag cAMP
CC(OC(=O)/C(C#N)=C/c1ccc(N(C)C)cc1)C(=O)N(C)Cc1ccccc1 (stereo unspecified)	-5.0	1.5	i	-10.1*	-1.4	-6.9
Cc1ccc(CN2C(=O)N/C(=C\c3ccc(N4CCOCC4)cc3)C2=O)cc1	0.0	-1.9	i	i	8.6*	-1.6
CC1(C(=O)Nc2ccc3c(c2)OCO3)CCN1C(=O)CCc1cccs1 (stereo unspecified)	.	-2.1	.	.	0.4	2.0
O=c1cc(-c2c(F)c(F)c(F)c(F)c2F)oc2c(F)c(F)c(F)c(F)c12	-5.8	.	25*	.	.	.
Cc1ccc(S(=O)(=O)N2CCCC2)cc1S(=O)(=O)N1CCCC1	0.5	3.9	i	i	-2.4	2.9
Cc1cc(-c2ccc(S(=O)(=O)N3CCN(c4ccccc4F)CC3)s2)on1	1.5	-0.3	i	i	-0.4	-14.1
Cc1ccc(Cn2c(SCC(=O)Nc3cc(C)on3)nc3ccccc3c2=O)cc1	-3.0	2.0	i	i	8.8*	-7.6
O=[N+]([O-])c1ccc(Oc2ccc(S(=O)(=O)Nc3ccccc3)cc2)cc1	0.0	4.8	25*	i	5.8	21.2
O=S(=O)(NC1CCCCC1N1CCN(c2ccc(F)cc2)CC1)c1ccc(Cl)cc1 (stereo unspecified)	-3.5	-7.2	i	-34.3*	0.4	7.3
C=CCn1c(=O)c2ccc(C(=O)NCc3ccccc3)cc2n(Cc2cccc(Cl)c2)c1=O	1.9	3.4	i	i	9.5*	-29.9
O=C(Nc1cccc(NC(=O)c2cc([N+](=O)[O-])ccc2Cl)n1)c1cc([N+](=O)[O-])ccc1Cl	-5.7	21.0*	i	i	-1.8	16.9
Cc1ccccc1C[n+]1cccc2ccccc21	2.3	0.3	i	i	-2.4	0.6
CSCCC(c1nc2ccccc2[nH]1)n1c(C)nc2ccccc21 (stereo unspecified)	.	0.1	.	.	.	.
CC(=O)Nc1ccc(C(=O)N2CCCCC2c2cc(C(=O)NCc3cccnc3)no2)cc1 (stereo unspecified)	.	5.2	.	.	-0.7	-0.6
CC(NC(=O)CN1C(=O)NC2(CCCCCC2)C1=O)c1ccccc1Cl (stereo unspecified)	-2.2	8.0	.	i	-3.1	0.8
Fc1ccc(COc2cccc(CNCc3ccncc3)c2)cc1	-5.7	-6.6	25*	i	0.9	17.1
O=C(O)CSc1nc(C(F)(F)F)cc(=O)n1-c1ccccc1	-2.8	17.0*	i	i	-0.2	2.7
O=C1/C(=C/c2ccc(O)cc2)SC(=S)N1CC1CCCO1 (stereo unspecified)	-3.2	-1.3	i	-5.07*	-3.2	-16.0
Cc1onc(-c2ccccc2)c1C(=O)NCc1ccc2c(c1)OCO2	-0.5	0.6	i	i	-0.4	17.5
O=C(COc1ccc(-n2ccnc2)cc1)Nc1cccc(Cl)c1	-6.2	1.3	25*	i	0.3	10.8
O=C(Nc1ccc(Cl)cc1Cl)c1ccc(Br)o1	0.5	-0.6	i	i	-0.5	3.4
Cc1ccc(C)c(NC(=S)N2CCN(c3cccc(C(F)(F)F)c3)CC2)c1	-2.6	7.3	i	i	9.1*	8.5
CCC1CN(C(=O)NCc2ccc(F)cc2)c2cc(C)ccc2O1 (stereo unspecified)	-1.2	-7.9	i	i	0.1	12.3
CS(=O)(=O)NNC(=O)Cn1nnc(-c2ccc(OCc3ccccc3Cl)cc2)n1	-2.6	6.0	i	i	0.6	3.9
C=CCn1c(COc2cccc(C)c2C)nnc1SCC(=O)N1CCN(c2ccccc2)CC1	-5.1	4.6	i	i	2.7	-6.3
SMILES	beta cell repl	m5-HT2A agonist	TMEM16A inh	ANO1 activ	MC4R barr agon	MC4R antag cAMP
CCCCOC(=O)Nc1ccc(S(=O)(=O)Nc2onc(C)c2C)cc1	-3.5	-3.4	i	i	-1.0	15.6
CCS(=O)(=O)N1CCC(C(=O)Nc2ccc(C(C)=O)cc2)CC1	-2.0	0.2	i	i	0.8	11.2
Cc1sc2ncn(CC(=O)NCC(=O)N3CCN(c4ccccc4F)CC3)c(=O)c2c1C	-1.2	-7.1	i	i	-2.7	-3.4
CCOC(=O)C1(Cc2ccccc2C(F)(F)F)CCN(CCCn2cccn2)CC1	-2.2	-8.3	i	-6.57*	-2.3	-0.6
Cc1ccc(-c2nsc(SCC(=O)NCc3ccc4c(c3)OCO4)n2)cc1	-2.1	-2.1	i	i	-0.4	4.7
O=C(Nc1cccc([N+](=O)[O-])c1)c1ccc(CSc2ccccc2)cc1	-2.5	-11.4	i	i	15.4*	4.5
O=S(=O)(NC1CC1)c1ccc(S(=O)(=O)N2CCCC3(CCCCC3)C2)cc1	-3.0	-1.0	i	i	9.8*	10.3
Cc1cc(C(=O)N/N=C/c2cccc3ccccc23)c(C)o1	-2.2	-9.0	i	i	0.3	-5.8
COc1ccc(OCCNc2cc(Cl)ccc2[N+](=O)[O-])cc1	-1.2	8.6	i	i	10.4*	13.0
COc1ccc(NC(=O)CN(C)C(=O)c2sc3cc(Cl)ccc3c2Cl)cc1	-4.8	-6.6	i	i	-1.4	8.6
COC(=O)COc1ccc(S(=O)(=O)N2CCCCCC2)cc1	-2.3	1.9	i	i	-1.7	6.6
C=CCNC(=S)Nc1ccc(N(C)C)cc1	-2.1	-1.4	i	i	-1.0	-0.5
Cn1c(=O)cc(OCC(=O)NCCCN2CCN(c3ccccc3F)CC2)c2ccccc21	4.8	24.8*	i	i	-0.2	0.1
COc1ccc(OC)c(C(c2nnnn2CCc2ccccc2)N2CCN(c3ccccc3)CC2)c1 (stereo unspecified)	-2.1	-5.3	i	-8.48*	-0.9	18.6
CCCS(=O)(=O)NC(=O)C1(C)CCCN(C(=O)c2c(OC)cccc2OC)C1 (stereo unspecified)	.	-1.1	.	.	-0.3	13.7
O=C(CCNC(=O)c1ccco1)Nc1ccc(OC(F)F)cc1	-5.4	-1.0	i	i	-1.6	2.0
O=C(NCCc1ccccc1C(F)(F)F)c1cc(COc2ccccc2)on1	.	1.9	.	.	2.5	18.2
Oc1[nH]c2ccccc2c1N=Nc1nc(Nc2ccccc2)nc(N2CCOCC2)n1	-5.5	-3.1	i	i	1.4	28.5*
O=c1cc(CSc2nnc(-c3cccs3)n2Cc2ccccc2)nc2sc3ccccc3n12	-6.1	2.6	100*	i	1.1	16.3
S=C(NCc1ccc(Cl)cc1Cl)Nc1ccccc1	-5.6	5.2	i	i	8.9*	11.8
COc1ccc(/C=N/N=C2/CC(C)(C)Cc3n[nH]c(=O)cc32)cc1	-2.4	-6.6	i	-9.11*	-3.5	-0.1
